Experimental data taken from ChEMBL document CHEMBL4261550, “Triazolopyrimidines identified as reversible myeloperoxidase inhibitors” (Medchemcomm, 2017).
Calls of active or inactive are those of the source. The rule behind the calls is not given here.

Columns and labels:
Myeloperoxidase [1] = molecular target: T1, Myeloperoxidase (Homo sapiens, UniProt P05164); test: Inhibition of human MPO assessed as reduction in enzyme-mediated chlorination by measuring reduction in HOCl formation in presence of H2O2/NaCl measured at 30 secs time interval for 5 mins by APF dye based fluorescence assay
T1 sequence (P05164 whole entry): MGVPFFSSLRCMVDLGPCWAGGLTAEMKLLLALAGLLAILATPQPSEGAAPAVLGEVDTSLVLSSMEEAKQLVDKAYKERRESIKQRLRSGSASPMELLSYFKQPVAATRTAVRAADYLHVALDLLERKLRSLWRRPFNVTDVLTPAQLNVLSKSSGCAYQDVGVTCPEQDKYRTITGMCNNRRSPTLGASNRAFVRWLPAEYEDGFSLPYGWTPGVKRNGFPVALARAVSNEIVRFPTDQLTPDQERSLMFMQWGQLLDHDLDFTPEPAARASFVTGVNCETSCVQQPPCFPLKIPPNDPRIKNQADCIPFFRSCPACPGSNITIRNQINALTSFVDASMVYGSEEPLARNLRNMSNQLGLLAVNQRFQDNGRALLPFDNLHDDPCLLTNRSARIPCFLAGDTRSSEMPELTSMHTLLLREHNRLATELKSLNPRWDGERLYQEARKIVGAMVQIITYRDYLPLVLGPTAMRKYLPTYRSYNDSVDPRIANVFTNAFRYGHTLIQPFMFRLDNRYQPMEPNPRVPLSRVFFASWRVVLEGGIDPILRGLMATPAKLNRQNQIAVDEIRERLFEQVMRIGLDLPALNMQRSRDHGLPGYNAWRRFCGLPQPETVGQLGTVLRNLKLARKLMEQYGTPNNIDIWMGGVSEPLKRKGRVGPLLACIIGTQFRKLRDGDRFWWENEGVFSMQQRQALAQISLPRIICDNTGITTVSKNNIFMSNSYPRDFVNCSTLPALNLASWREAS

Myeloperoxidase [2] = molecular target: T1, Myeloperoxidase; test: Inhibition of MPO in human neutrophils assessed as reduction in PMA-stimulated HOCl production incubated for 3 mins and measured for 25 mins by luminol reagent based luminescence assay
Procedure, shortened: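 Neutrophils from healthy donors isolated by dextran sedimentation then Ficoll-Paque, resuspended in HBSS; 1.106 cells/mL stimulated with 100 nM PMA; inhibitor 22 μM down to 1 nM (1:3, 10 doses) in 10% ethanol/50% PEG/40% water, 3 min at rt; luminol 100 μM final, read 25 min at 37 °C; rate taken from initial linear region.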

Cytochrome P450 2C9 = Cytochrome P450 2C9 (Homo sapiens, UniProt P11712); test: Inhibition of CYP2C9 (unknown origin); type: ADME
Homo sapiens = species on record: Homo sapiens; test: Selectivity ratio of IC50 for recombinant human C-terminal His6-tagged TPO (15 to 839 residues) expressed in baculovirus infected insect cells to IC50 for human MPO
Procedure, shortened: (§1)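 TPO residues 15–839 with C-terminal His6, baculovirus/T. ni expressed, purified by Ni affinity, anion exchange and size exclusion; 4.0 nM in 100 mM KPi pH 7.4, 10 min rt preincubation with inhibitor; then 400 μM KI/240 μM 3-iodotyrosine mix and 20 μM H2O2 (added solutions); 3,5-iodotyrosine formation monitored.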

Thyroid peroxidase = molecular target: T2, Thyroid peroxidase (Homo sapiens, UniProt P07202); test: Inhibition of recombinant human C-terminal His6-tagged TPO (15 to 839 residues) expressed in baculovirus infected insect cells assessed as reduction in H2O2-catalyzed 3,5-iodo tyrosine formation using 3-iodotyrosine and potassium iodide preincubated for 10 mins followed by 3,5-iodo tyrosine/potassium iodide/H2O2 addition and measured after 15 mins; procedure, shortened: as §1
T2 sequence (P07202 whole entry): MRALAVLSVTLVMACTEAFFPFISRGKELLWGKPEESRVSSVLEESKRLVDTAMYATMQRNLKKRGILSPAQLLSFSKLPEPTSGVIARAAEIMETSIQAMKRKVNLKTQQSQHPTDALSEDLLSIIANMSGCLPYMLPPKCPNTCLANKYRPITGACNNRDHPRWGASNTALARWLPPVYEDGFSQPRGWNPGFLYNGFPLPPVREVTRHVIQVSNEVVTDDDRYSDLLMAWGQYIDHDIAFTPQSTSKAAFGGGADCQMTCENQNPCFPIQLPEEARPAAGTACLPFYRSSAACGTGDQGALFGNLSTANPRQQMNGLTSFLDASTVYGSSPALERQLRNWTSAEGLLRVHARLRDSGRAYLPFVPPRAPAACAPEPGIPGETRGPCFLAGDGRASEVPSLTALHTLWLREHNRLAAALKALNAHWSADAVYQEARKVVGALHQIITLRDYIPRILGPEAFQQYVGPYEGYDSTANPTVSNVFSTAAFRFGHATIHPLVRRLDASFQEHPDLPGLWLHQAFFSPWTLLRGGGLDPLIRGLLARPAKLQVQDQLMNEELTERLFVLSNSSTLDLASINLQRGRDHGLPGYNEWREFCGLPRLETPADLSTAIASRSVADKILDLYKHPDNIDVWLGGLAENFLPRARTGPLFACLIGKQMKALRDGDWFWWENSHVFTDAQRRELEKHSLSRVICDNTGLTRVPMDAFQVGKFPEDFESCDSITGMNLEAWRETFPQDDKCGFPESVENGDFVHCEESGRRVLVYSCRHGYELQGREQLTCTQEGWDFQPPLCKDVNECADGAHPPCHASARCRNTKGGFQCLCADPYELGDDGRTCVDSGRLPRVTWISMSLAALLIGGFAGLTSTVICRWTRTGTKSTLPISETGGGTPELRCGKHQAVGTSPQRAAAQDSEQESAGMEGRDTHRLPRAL

Myeloperoxidase [3] = molecular target: T1, Myeloperoxidase; test: Inhibition of human MPO chlorination activity assessed as reduction in ApoA1-mediated [1,2 3H]-cholesterol efflux in PMA-stimulated human THP1 cells preincubated with enzyme and ApoA1 for 30 mins in presence of H2O2 followed by addition to THP1 cells and measured after overnight incubation
[4] = Protein binding in mouse plasma; type: ADME, cell-free; details: read-out: PPB (converted)
Mus musculus = test: In vivo inhibition of MPO in PMA-stimulated C57BL6 mouse neutrophil degranulation model assessed as reduction in HOCl production at 30 mg/kg, po pretreated for 20 mins followed by PMA stimulation and measured after 2 mins by luminol chemiluminescence assay relative to control; type: functional
Procedure, shortened: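 C57Bl6 mice dosed orally 30 mpk or vehicle 20 min before retro-orbital PMA 0.62 mg/kg; blood drawn 2 min after PMA and held on ice; 100 μL blood mixed with luminol, chemiluminescence read kinetically 25 min at 37 °C, HOCl production rate calculated.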

[5] = molecular target: T3, Myeloperoxidase (Homo sapiens) (UniProt P05164); test: Reversible inhibition of human MPO peroxidase activity at 50 to 250 nM preincubated for up to 30 mins followed by H2O2 addition and 2 to 10 times compound dilution measured at 30 secs time interval for 5 mins by amplex red reagent based fluorescence assay
T3 sequence (whole entry): T1 sequence (P05164 whole entry)
Procedure, shortened: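 20 nM MPO in phosphate buffer with 100 nM H2O2 and inhibitor at 2–10-fold enzyme concentration. Controls: 0.2% DMSO, irreversible hydrazide. Aliquots taken after 2, 10, 20 and 30 min and passed through a G50 spin column. 5 µL flow-through assayed by Amplex Red; initial rate gave % activity remaining versus control. Also run with 100 mM NaCl and 150 µM L-methionine.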

[6] = Protein binding in human plasma; type: ADME, cell-free; details: read-out: PPB

Chain of Cytochrome P450 2C9 (P11712 whole entry, the tested form may be a part): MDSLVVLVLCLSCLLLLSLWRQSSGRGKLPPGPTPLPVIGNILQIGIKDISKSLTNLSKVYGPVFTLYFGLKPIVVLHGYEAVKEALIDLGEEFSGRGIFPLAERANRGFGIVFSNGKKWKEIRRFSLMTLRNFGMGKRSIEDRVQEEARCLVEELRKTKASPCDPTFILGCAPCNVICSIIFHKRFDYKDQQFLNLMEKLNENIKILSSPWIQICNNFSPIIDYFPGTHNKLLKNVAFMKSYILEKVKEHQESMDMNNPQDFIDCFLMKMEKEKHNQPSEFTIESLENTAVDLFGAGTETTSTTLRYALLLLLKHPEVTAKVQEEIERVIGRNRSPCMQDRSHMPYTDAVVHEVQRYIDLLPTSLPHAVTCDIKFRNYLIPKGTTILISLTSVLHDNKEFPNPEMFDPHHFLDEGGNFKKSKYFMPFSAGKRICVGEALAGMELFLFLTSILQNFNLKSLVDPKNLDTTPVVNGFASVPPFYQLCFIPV

IC50 (Myeloperoxidase [1])	IC50 (Myeloperoxidase [2])	IC50 (Cytochrome P450 2C9)	IC50 (Thyroid peroxidase)	EC50 (Myeloperoxidase [3])	fraction unbound [4]	inhibition [5]	fraction unbound [6]	Structure (SMILES)	Ratio IC50 (Homo sapiens)	inhibition in vivo at 30 mg/kg (Mus musculus)
0.32 µM	1.7 µM	< 0.1 µM	6 µM					Nc1ccc(Oc2cc(Cl)c(Cl)cc2Cl)cn1	> 10	
0.084 µM	5 µM		> 30 µM	10 µM	0.13	Active	0.01	Nc1nc(OCc2ccccc2)c2[nH]nnc2n1	> 10	50%
